Assay results collected from several papers.
Read-out: cell growth or viability

SMILES	cell line	assay	setting	CC50
COc1ccc(NC(=O)N2CCCCN3C[C@H](c4ccc(C#Cc5ccccc5)cc4)[C@@H]3C2)cc1	HEK-293T			25 µM
Nc1nc(NS(=O)(=O)c2ccccc2)nc(-c2ccc(Cl)cc2)c1-c1nc2ccccc2s1	BGM			230 µg/mL
Cc1ccc2c(c1C)NC(=O)[C@]21NN=C(c2ccccc2)S1	Huh-7	MTT	24 h	28.6 µM
O=C(CNc1nc(NS(=O)(=O)c2ccccc2)ncc1-c1nc2ccccc2s1)c1ccc(Cl)cc1	BGM			220 µg/mL
CCOP(=O)(OCC)[C@@H]1C[C@H](n2cc(Cn3ccc(NC(C)=O)nc3=O)nn2)ON1C (racemic)	human T-lymphocyte		72 h	> 250 µM
O=c1oc2c(O)c(O)cc3c(=O)oc4c(O)c(O)cc1c4c23	Huh-7	MTT		> 5000 µM
CCOP(=O)(OCC)[C@@H]1C[C@@H](n2cc(C(=O)OC)nn2)ON1C (relative stereo)	human T-lymphocyte		72 h	> 250 µM
C=C1CN(S(=O)(=O)c2ccc(C)cc2)CCCN(CCc2ccccc2)CCCN(S(=O)(=O)c2ccc(C)cc2)C1	HEK-293T	resazurin	72 h	> 50 µM
O=C(O)c1cc(-c2ccc(Br)cc2)nc2ccc(Cl)cc12	Huh-7	MTT	24 h	89.7 µM
O=C1O[C@H]2[C@@H]3OC(=O)c4cc(O)c(O)c(O)c4-c4c(O)c(O)c5oc(=O)c6c(c(O)c(O)c7oc(=O)c4c5c76)-c4c(cc(O)c(O)c4O)C(=O)OC[C@H]3OC(O)[C@@H]2OC(=O)c2cc(O)c(O)c(O)c2-c2c1cc(O)c(O)c2O (mixture of isomers)	Huh-7	MTT		> 5000 µM
CCOP(=O)(OCC)[C@@H]1C[C@H](n2cc(-c3ccc(F)cc3F)nn2)ON1C	human T-lymphocyte		72 h	≥ 250 µM
O=C(O)c1ccc(-n2nc(-c3ccccc3O)nc2-c2ccccc2O)cc1	Huh-7	MTT	24 h	> 200 µM
CCOP(=O)(OCC)[C@@H]1C[C@@H](n2cc(-c3nccn3C)nn2)ON1C	human T-lymphocyte		72 h	> 250 µM
Cc1ccc2oc(-c3cc(NC(=O)Cc4ccccc4)ccc3Cl)nc2c1	Huh-7	MTT	24 h	> 400 µM
CCO[C@H](COc1ccc(C(F)(F)F)cc1)CSc1ccc(OCC(=O)O)c(C)c1	LX-2	ATP luminescence	48 h, serum-free	> 50 µM
CCOc1ccc(-c2nc(CNCCc3ccc(F)cc3)cs2)cc1	Huh-7	MTT	24 h	87.8 µM
CCOP(=O)(OCC)[C@@H]1C[C@@H](n2cc(Cn3cnc4c(N)ncnc43)nn2)ON1C (racemic)	human T-lymphocyte		72 h	> 250 µM
CN1CCC(NCc2cccc(-c3ccc(S(=O)(=O)NCc4ccccc4)cc3)c2)CC1	Huh-7	MTT	24 h	6.84 µM
CCOP(=O)(OCC)[C@@H]1C[C@H](n2cc(-c3cccc(F)c3)nn2)ON1C	human T-lymphocyte		72 h	> 250 µM
COc1ccc(NC(=O)N2CCCCN3[C@H](CN(C)S(C)(=O)=O)[C@H](c4ccc(C#Cc5ccccc5)cc4)[C@@H]3C2)cc1	HEK-293T			> 40 µM
O=C(O)CCCc1cc2cc(Cl)ccc2n1S(=O)(=O)c1ccc2ncsc2c1	LX-2	ATP luminescence	48 h, serum-free	> 40 µM
Cc1ccc(S(=O)(=O)Nc2nc(N)c(-c3nc4ccccc4s3)c(-c3ccc(Cl)cc3)n2)cc1	BGM			190 µg/mL
CCOP(=O)(OCC)[C@@H]1C[C@H](n2cc(-c3ccccn3)nn2)ON1C	human T-lymphocyte		72 h	> 250 µM
Cc1onc(-c2ccccc2)c1-c1ccc(S(N)(=O)=O)cc1	Huh-7	MTT	24 h	> 200 µM
Cc1ccc(S(=O)(=O)Nc2ncc(-c3nc4ccccc4s3)c(N)n2)cc1	BGM			200 µg/mL
O[C@@H](c1cc(C(F)(F)F)nc2c(C(F)(F)F)cccc12)[C@H]1CCCCN1	Huh-7	MTT	24 h	15.9 µM
CCOP(=O)(OCC)[C@@H]1C[C@H](n2cc(Cn3cc(C)c(=O)[nH]c3=O)nn2)ON1C (racemic)	human T-lymphocyte		72 h	> 250 µM
